Assay outcomes (PubChem BioAssay)
Rows were chosen to be rich in hits. Some 1.8% of all compounds tested hit in one or more screens of this group.
NSD2 HMT inh = inhibitors of human histone methyltransferase NSD2; O96028; NSD2 peptide methylation, AlphaScreen, 120 min; inhibition, % at 12.5 µM; actives 0.54% (n = 310,000); AID 743445; in the data active = inhibition above about 50%
LEDGF integ inh = blocks HIV-1 LEDGF/p75-dependent DNA integration; TR-FRET IN-LEDGF/p75 DNA integration, Eu/Cy5; actives 0.64% (n = 370,000); inhibition, % at 3.7 µM;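 active = inhibition above the screen-wide mean plus 3 SD, cut at about 13% in these data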;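 note: signal is the Cy5 over europium emission ratio at 671 and 618 nm; 0% = plate median of compound wells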
UHRF1 MBD2 ctr = UHRF1 methyl-DNA binding inhibition | Q96T88 | UHRF1 binding to methylated oligo, TR-FRET | inhibition, % at 4.4 µM | actives 0.75% (n = 370,000); in the data active = inhibition above about 21%;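 note: UHRF1 SRA domain binding a hemimethylated CpG hairpin DNA probe; 0% = median of test compound wells and 100% = reference inhibitor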
MBD2 DNA inh = inhibitors of human MBD2 binding to methylated oligonucleotide; inhibition, % at 4.4 µM; actives 0.31% (n = 370,000); Q9UBB5; AID 686964; TR-FRET; in the data active = inhibition above about 13%
CASP6 VEID inh = caspase-6 (human) enzyme inhibition | inhibition, % at 12.5 µM | P55212 | actives 0.53% (n = 350,000) | purified caspase-6, Z-VEID-R110 cleavage fluorescence;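 active = mean inhibition across replicates at least about 35%, with every replicate also reaching that limit, limit read from the data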;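 note: 0% = median of neutral control wells and 100% = no fluorescence left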
Target sequence (P55212 24-179 limits assumed): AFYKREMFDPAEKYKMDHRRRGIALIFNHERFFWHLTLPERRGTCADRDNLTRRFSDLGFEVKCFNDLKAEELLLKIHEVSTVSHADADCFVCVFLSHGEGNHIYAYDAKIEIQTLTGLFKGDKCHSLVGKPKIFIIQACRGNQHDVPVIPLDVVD
Target sequence (P55212 194-293 limits assumed): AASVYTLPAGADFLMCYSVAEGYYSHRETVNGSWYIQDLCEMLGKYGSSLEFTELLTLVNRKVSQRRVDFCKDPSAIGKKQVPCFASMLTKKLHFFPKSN
TDP2 absorb = blocks human TDP2 phosphodiesterase activity. O95551. recombinant TDP2, T5PNP hydrolysis, p-nitrophenol absorbance 415 nm. inhibition, % at 12.8 µM. actives 0.34% (n = 370,000). AID 720702;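 active = inhibition above the mean of all tested compounds plus 3 SD, set per campaign, cut at about 25% in these data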;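 note: 0% = DMSO with enzyme and 100% = buffer with substrate but no TDP2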
Target sequence (O95551 whole entry, looked up): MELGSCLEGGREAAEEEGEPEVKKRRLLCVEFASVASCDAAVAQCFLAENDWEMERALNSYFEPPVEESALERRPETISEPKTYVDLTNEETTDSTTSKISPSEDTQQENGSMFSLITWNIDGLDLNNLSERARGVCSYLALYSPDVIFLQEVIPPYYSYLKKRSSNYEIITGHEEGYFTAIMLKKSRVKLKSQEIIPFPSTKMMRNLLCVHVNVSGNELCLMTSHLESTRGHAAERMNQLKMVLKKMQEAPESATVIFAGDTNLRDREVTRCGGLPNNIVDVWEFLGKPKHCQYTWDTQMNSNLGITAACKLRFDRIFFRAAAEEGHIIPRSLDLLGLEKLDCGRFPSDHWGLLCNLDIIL
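Test system: human TDP2 enzyme; Input: 120 nM TDP2 per well; Buffer or medium: Mg2+-containing Tris-HCl buffer, pH 7.5; Reagent: 5 mM T5PNP; Dosing: 12.8 µM single point, 1% DMSO; Incubation: reaction 2 h, 37 °C; Detection: p-Nitrophenol epi absorbance; Read-out: % inhibition relative to enzyme-containing and enzyme-free wells; Replicates: single well per compound.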
Alpha artifact = interferes with AlphaScreen signal, flagging NSD2 false positives; actives 9.4% (n = 1,500); shares compounds with NSD2 HMT inh; AC35, µM (highest dose often 10 µM), without a hit: top-dose activity change, negative = signal loss; AID 1053174; AlphaScreen artifact counterscreen, preloaded methylated H4 peptide; call rule not given here
* = called active by the depositor; · = not tested or not shown.

SMILES | NSD2 HMT inh | LEDGF integ inh | UHRF1 MBD2 ctr | MBD2 DNA inh | CASP6 VEID inh | TDP2 absorb | Alpha artifact
O=C(CCc1ccc(O)cc1)c1c(O)cc(O)cc1O | · | 5.1 | 0.3 | 2.6 | 13.9 | -5.7 | ·
COc1cc(NC(=O)COC(=O)CNC(=O)c2ccc(C)cc2)c(C)cc1[N+](=O)[O-] | 58.8* | -6.7 | 2.1 | -2.2 | 1.7 | 0.0 | -4.3%
O=C(CCCN1C(=O)/C(=C/c2ccccc2)SC1=S)Nc1ccc(C(=O)O)c(O)c1 | 55.4* | 2.4 | 0.2 | -5.3 | 24.9 | 0.5 | -7.3%
CO[C@H]1O[C@H](CO)[C@@H](OC(=O)Nc2cccc(F)c2)[C@H](OC(=O)Nc2ccccc2)[C@H]1OC(=O)Nc1ccccc1 | · | · | · | · | 1.5 | · | ·
COC(=O)c1ccc(NC(=S)N2CCN(Cc3ccccc3OC)CC2)cc1 | · | -2.3 | -0.1 | 5.7 | 0.6 | -5.9 | ·
Cc1c(C)n(Cc2ccccc2)c2ccc(C(=O)OCCN(C)C)cc12 | 50.5* | 1.7 | 3.2 | 2.7 | -14.6 | -13.2 | -18.8%
CCOc1ccccc1N1CCN(Cc2ccco2)CC1 | 0.4 | -3.8 | -0.2 | 3.5 | 0.4 | 8.4 | ·
O=c1cc(CSc2nnc(-c3cccs3)o2)c2c(ccc3ccccc32)o1 | 4.0 | · | · | · | · | · | ·
COc1ccc(CCCc2n[nH]c(=S)n2C)cc1C | 52.3* | 0.7 | 3.6 | 0.9 | 2.0 | -15.6 | -1.7%
O=C(CN1C(=O)/C(=C/c2ccco2)SC1=S)Nc1ccc(O)c(C(=O)O)c1 | 116.2* | 46.9* | 58.4* | 7.2 | 0.2 | 4.0 | -12.7%
C[C@@H]1CN([C@H](C)CO)S(=O)(=O)c2ccc(-c3ccncc3)cc2O[C@@H]1CN(C)C | · | · | · | · | -2.2 | · | ·
C[C@@H]1CCCCO[C@H](CN(C)S(=O)(=O)c2cn(C)cn2)[C@H](C)CN([C@@H](C)CO)C(=O)c2cc(NC(=O)c3ccncc3)ccc2O1 | · | · | · | · | -0.9 | · | ·
COc1cn(-c2ccccc2)nc1C(=O)NCc1ccccc1 | 79.5* | 4.1 | -0.4 | -0.8 | -0.8 | 5.4 | -4.5%
CN(C)c1cccc2c1C(=O)c1ccccc1C2=O | 60.1* | -8.3 | -28.5 | -26.9 | 4.6 | -3.0 | 2.2µM*
Cc1cc(C)c(-c2cc(NC(=O)COC(=O)c3ccc(C#N)cc3)n(-c3ccccc3)n2)cc1C | -0.7 | -2.5 | 15.1 | -3.8 | -4.3 | -2.2 | ·
CCN(CC)CCNC(=O)/C(=C\c1cccn1C)NC(=O)c1cccs1 | 54.8* | 2.0 | -3.4 | -3.7 | -6.2 | 0.7 | -3.8%
CCC(=O)N[C@H]1CC[C@@H](CCn2cc(CN(C)C)nn2)O[C@@H]1CO | · | · | · | · | 1.4 | · | ·
COc1ccc(C(C)(NC(C)=O)c2nc(-c3cccnc3)cs2)cc1 (stereo not drawn) | 0.7 | 0.1 | -0.8 | -1.5 | 1.5 | -0.5 | ·
O=C1NN(c2ccc(Cl)cc2)C(=O)/C1=C\c1ccc(-c2cccc(C(=O)O)c2)o1 | 53.8* | -0.3 | 28.0* | 4.9 | 73.3* | -5.2 | -12.1%
C[C@@H]1CN([C@@H](C)CO)C(=O)c2cc(C3=CCCC3)cnc2O[C@H]1CN(C)C(=O)c1ccncc1 | · | · | · | · | 1.1 | · | ·
COc1ccc2c3c(n(C)c2c1)[C@@H](CO)N(C(=O)NC(C)C)CC31CCN(CC2CC2)CC1 | · | · | · | · | -4.1 | · | ·
COCC#Cc1cnc2c(c1)C(=O)N([C@@H](C)CO)C[C@H](C)[C@@H](CN(C)S(=O)(=O)c1ccccc1)O2 | · | · | · | · | -0.7 | · | ·
C[C@@H]1CN([C@H](C)CO)C(=O)c2cc(NS(=O)(=O)c3cn(C)cn3)ccc2O[C@H]1CN(C)S(=O)(=O)c1ccc(F)cc1 | · | · | · | · | -0.5 | · | ·
C[C@@H]1CN([C@@H](C)CO)C(=O)c2cc(NC(=O)C3CCCCC3)ccc2O[C@@H]1CN(C)S(C)(=O)=O | · | · | · | · | 6.4 | · | ·
CCCCCCCCn1cnc2c(N)c(C)c(C)cc21 | 76.5* | -0.7 | -0.2 | -4.6 | 8.2 | -17.6 | -5.4%
SMILES | NSD2 HMT inh | LEDGF integ inh | UHRF1 MBD2 ctr | MBD2 DNA inh | CASP6 VEID inh | TDP2 absorb | Alpha artifact
COc1ccc(CCC(=O)NCCOc2ccccc2Cl)cc1 | 123.8* | -0.1 | 1.0 | 1.5 | -1.9 | -4.9 | -1.8%
O=C(CCCN1C(=O)/C(=C\c2cccs2)SC1=S)Nc1cccc(C(=O)O)c1 | 14.1 | -1.1 | -1.3 | -4.8 | -1.3 | -11.6 | ·
CNC(=S)NC(CC(=O)OC)c1ccc2c(c1)OCO2 (stereo not drawn) | 55.7* | 0.3 | -3.6 | -1.6 | -4.7 | 0.7 | -1.8%
COCC(=O)Nc1ccc2c(c1)C(=O)N(C)[C@@H]1CC[C@@H](CC(=O)NC3Cc4ccccc4C3)O[C@@H]1CO2 | · | · | · | · | -0.8 | · | ·
C[C@@H]1CCCCO[C@H](CN(C)C(=O)Cc2ccccc2)[C@@H](C)CN([C@H](C)CO)C(=O)c2cc(NC(=O)c3ccccc3)ccc2O1 | · | · | · | · | 20.2 | · | ·
C/C(CC(=O)Nc1ccc2ccccc2c1)=N\NC(=O)c1ccc(O)c(O)c1 | 111.5* | 4.6 | 1.7 | -2.8 | 30.3 | 6.2 | -13.9%
COc1ccc(C2SCCN2S(=O)(=O)c2ccccc2)cc1 (stereo not drawn) | 98.7* | -5.3 | 2.6 | -0.1 | -2.5 | -8.9 | -0.5%
CC(C)(C)NC(=O)COC(=O)c1ccc2c(c1)C(=O)N(Cc1ccco1)C2=O | 75.0* | 0.8 | 0.7 | -0.2 | 5.9 | -6.3 | -0.8%
Cc1ccc(SCCNC(=O)/C=C/c2ccc(Cl)cc2)cc1 | 28.1 | -0.2 | 2.4 | 1.4 | · | -2.5 | ·
C/C(CC(=O)Nc1ccccn1)=N\NC(=O)C(=O)Nc1cccc(Cl)c1C | 60.0* | 0.1 | -3.1 | -2.7 | · | 2.9 | -1.5%
COc1ccc(/C=C(\C#N)C(=O)N2COCC2(C)C)cc1 | 59.4* | -6.0 | 1.2 | -1.3 | 3.6 | -5.2 | 0.6%
COc1cc(/C=C(\C#N)c2nc3ccc(C)cc3[nH]2)cc([N+](=O)[O-])c1O | 61.2* | 1.1 | -8.3 | -6.2 | 16.2 | 8.0 | -17.2%
Cc1ccc(S(=O)(=O)Nc2ccc3c(c2)CC(=O)N([C@@H](C)CO)C[C@@H](C)[C@H](CN(C)Cc2ccc4c(c2)OCO4)O3)cc1 | · | · | · | · | -0.5 | · | ·
CC1=C/C(=C(\c2cc(C)c(O)c(Br)c2)c2ccccc2S(=O)(=O)O)C=C(Br)C1=O | 50.4* | -10.7 | -1.5 | -12.6 | 7.9 | 4.6 | 7.81µM*
Cc1cccc(C(=O)Nc2cccc(-c3cnc4ccccc4n3)c2)c1 | 56.9* | -0.9 | 2.8 | 0.7 | · | 2.7 | -2.3%
CC(=O)c1ccc(NC(=O)CC2Nc3cccc4cccc(c34)NC2=O)cc1 (stereo not drawn) | 78.2* | 0.4 | -5.2 | -1.7 | 8.8 | -1.1 | -4.9%
COCC(=O)N(C)C[C@@H]1Oc2cc(C#C[C@H](C)O)ccc2S(=O)(=O)N([C@H](C)CO)C[C@@H]1C | · | · | · | · | 1.7 | · | ·
CN(Cc1nc2ccccc2c(=O)[nH]1)C(=O)c1cc2c(s1)CCCCC2 | 51.6* | -8.4 | 3.0 | 11.4 | -4.0 | -1.0 | -1.5%
CN(CC(=O)Nc1ccc(Cl)c(C(F)(F)F)c1)C(=O)COc1cccc2cccnc12 | -1.3 | -0.7 | 2.6 | -3.2 | -1.5 | 0.1 | ·
